# Experimental data from different studies.
# Observed: cell growth or viability
SMILES,cell line,method,time,notes,IC50
O=C1Nc2ccccc2/C1=N/N=C/c1cccc([N+](=O)[O-])c1,HUVEC,MTT,24 h,,221 µg/mL
Nc1cc2cccnc2c2ncccc12,HFF-1,MTT,48 h,dark,13 µM
Cc1cc(Nc2ncnc3ccc(NC4=NC(C)(C)CO4)cc23)ccc1Oc1ccn2ncnc2c1,NCI-H2170,ATP luminescence,,,0.088 µM
COc1ccccc1/C=N/N=C1\C(=O)Nc2ccccc21,HUVEC,MTT,24 h,,235 µg/mL
CN(C)C(=O)Nc1nc2c(Cl)cc(Cl)cc2c(=O)n1-c1ccccc1,NIH3T3,MTT,48 h,,38.2 µM
COc1cccc2c1C(=O)c1c(O)c3c(c(O)c1C2=O)C[C@@](O)(C(=O)CO)C[C@@H]3O[C@H]1C[C@H](N)[C@H](O)[C@H](C)O1,HUVEC,MTT,24 h,,31.2 µM
NNc1nc2c(Cl)cc(Cl)cc2c(=O)n1-c1ccc(F)cc1,NIH3T3,MTT,48 h,,73.7 µM
CC(=O)Nc1ccc(O)cc1,NIH3T3,,96 h,3D culture,277 µM
O[C@@H]1[C@@H](O)[C@H](Nc2cc3cccnc3c3ncccc23)OC[C@H]1O,HFF-1,MTT,48 h,dark,42.8 µM
C=CCn1c(=O)c2cnc(Nc3ccc(N4CCN(C)CC4)cc3)nc2n1-c1ccc2c(n1)[C@@](O)(CC)CC2,NCI-H1048,ATP luminescence,72 h,,0.31 µM
NNc1nc2ccc(Br)cc2c(=O)n1-c1ccccc1,NIH3T3,MTT,48 h,,102 µM
Cc1c(C)c2c(c(C)c1O)CCC(C)(COc1ccc(CC3SC(=O)NC3=O)cc1)O2 (stereo not drawn),NIH3T3,,96 h,3D culture,246 µM
CCOc1cc2ncc(C#N)c(Nc3ccc(OCc4ccccn4)c(Cl)c3)c2cc1NC(=O)/C=C/CN(C)C,NCI-H2170,ATP luminescence,,,0.0057 µM
NNc1nc2ccc(Br)cc2c(=O)n1-c1ccc(Cl)cc1,NIH3T3,MTT,48 h,,19.7 µM
COc1cc(C(=O)c2nc(-c3ccnc4[nH]ccc34)c[nH]2)cc(OC)c1OC,PC-3,MTS,72 h,,0.0301 µM
